From PubChem BioAssay
XBP1 UPR activ: activators of adaptive XBP1 UPR arm, primary screen, cell-based, CHO-XBP1 luciferase reporter, luminescence, uHTS; activation, % at 20 µM; hit rate 0.33% among 330,000; IRE1-XBP1 UPR activation; percent of tunicamycin response, DMSO as zero; AID 463104, 2010;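 active = versus positive control, 20 µM dose yields 30% or more activation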
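Material: CHO cell line with stable XBP1 luciferase reporter; schedule: 16-18 h cell attachment at 37 °C, then 6 h compound exposure; signal: glow luminescence from Steady-Glo reagent; medium: serum-containing F12 medium, 10% FBS; benchmarks: tunicamycin 10 µg/mL and vehicle-only wells; read-out: percent activation relative to tunicamycin reference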
aDG glyco up: activators of alpha-DG glycosylation, primary screen, uHTS, Pro5-aDG cells, AlphaScreen | alpha-DG glycosylation AlphaScreen (IIH6); 0% Pro5, 100% B10-LARGE cell signal | activation, % at 10 µM | hit rate 0.22% among 360,000 | AID 624168, 2012;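 active = activation of at least 8% versus controls, or a plate z-score of at least 8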;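 note: Pro5 are CHO cells carrying HIG-tagged alpha-DG that lacks glycosylation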
GRIN3A LBD mod: binders of NR3A ligand-binding domain, primary screen, biophysical, differential scanning fluorimetry, uHTS. Glutamate receptor ionotropic, NMDA 3A (GRIN3A) ligand-binding domain. NR3A LBD differential scanning fluorimetry, Tm shift; 0% = protein alone, 100% = glycine-bound protein. Tm shift relative to glycine control, % at 25 µM. hit rate 2.5% among 340,000. AID 1259313, 2017;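 active = melting temperature shift of at least 10% of the positive control shift, at one fixed dose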
UPR CHOP act: activators of apoptotic CHOP UPR arm, primary screen, cell-based, CHO-CHOP luciferase reporter, luminescence, uHTS; UPR activation; percent of tunicamycin response over DMSO baseline; activation, % at 10 µM; hit rate 0.34% among 330,000; AID 449763, 2010;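 active = at 10 µM dose, activation of 40% or more, normalized to positive control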
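Assay system: CHO cells with stable CHOP pathway luciferase reporter; Buffer or medium: F12 plus 10% serum; Times: 16-18 h cell attachment, then 6 h compound exposure, 37 °C; Signal: luciferase luminescence; Read-out basis: percent activation relative to tunicamycin control; Control set: tunicamycin high control, DMSO low control.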
MPTP inh: mitochondrial permeability transition pore inhibitors, primary screen, biochemical, isolated mouse mitochondria, absorbance. hit rate 1.4% among 360,000. Ca2+ swelling absorbance, 30 min. inhibition, % at 10 µM;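 active = inhibition of 50% or more, scaled per plate between neutral and stimulator controls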
CHOP inh: inhibitors of CHOP promoter induction, primary screen, cell-based, unfolded protein response, luciferase reporter. CHO-K1 CHOP-promoter luciferase, tunicamycin-induced, 15-18 h. inhibition, % at 10 µM. hit rate 3.8% among 220,000. AID 2732, 2010;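 active = compounds that reduced the stress-induced luciferase reporter signal by more than about 70% of percent inhibition, limit read from the data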
CHOP confirm: retest of CHOP induction inhibitors, confirmation, cell-based; shares compounds with CHOP inh; CHO-CHOP promoter luciferase reporter, tunicamycin-induced, luminescence; inhibition, % at 10 µM; hit rate 45% among 2,100;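 active = mean of three repeat readings of reporter signal inhibition above a set limit, cut at about 70% in these data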
Hits are given with their value; i = inactive; nt = no result given. Hits are enriched below; roughly 5.6% of the tested compounds scored in any of these assays.

SMILES	XBP1 UPR activ	aDG glyco up	GRIN3A LBD mod	UPR CHOP act	MPTP inh	CHOP inh	CHOP confirm
O=[N+]([O-])c1ccc(S(=O)(=O)CC(CN2CCCCC2)N2CCCCC2)cc1 (stereo not given)	i	i	i	i	i	105	95
CCOc1ccc(Cn2c3ccc(OC)cc3c3nc4ccccc4nc32)cc1	nt	i	i	nt	i	105.5	i
COc1ccccc1NCC(O)Cn1c2ccccc2c2ccccc21 (stereo not given)	i	i	11	i	i	100	i
CCCCC[C@@H](C)N1C[C@@H](COCc2ccccc2)Oc2cc(N3CC[C@@H](N(C)C)C3)ccc2S1(=O)=O	nt	i	nt	nt	i	nt	nt
Cc1cc(OCC(=O)NNC(=S)NC(=O)c2ccc(Br)o2)ccc1Cl	i	i	i	i	i	nt	nt
Cc1ccc(NC(=O)c2c(O)c3ccccc3n(C)c2=O)nc1	i	i	i	i	i	97	i
CCC(C)[C@H]1CNC(=S)N1CCc1cccc2ccccc12 (stereo not given in full)	i	i	i	i	i	i	nt
COc1ccc(Cl)c(NC(=O)Cn2nnc(-c3ccccc3N)n2)c1	i	i	i	i	i	i	nt
Cc1ccc(Nc2nc(N)c([N+](=O)[O-])c(N3CCC(C)CC3)n2)cc1C	i	i	i	i	i	101	102
Cc1cccc(NC(=O)C2(c3ccccc3)CC2(Cl)Cl)c1 (stereo not given)	i	i	i	i	i	i	nt
CC1=Nc2nc(N3CCCCC3)c(C#N)c3c4c(nc(c23)N1)N(c1ccc(C(C)C)cc1)C(=O)C4	i	i	i	i	i	108	83
O=C(Nc1ccc(-c2ccccc2)cc1)c1ccccc1	i	i	i	i	i	nt	nt
O=[N+]([O-])c1cccc(-c2csc(N/N=C/c3cccc(O)c3)n2)c1	i	i	24	i	i	106	i
O=C(Nc1cccc2nsnc12)c1cc2c(cc1Cl)Sc1nccn1S2(=O)=O	nt	i	i	nt	i	nt	nt
Cn1cnc([N+](=O)[O-])c1S(=O)(=O)c1cccc(Cl)c1	i	i	i	i	i	109	110
CCCc1nn(C)c(C(N)=O)c1[N+](=O)[O-]	i	i	i	i	i	i	nt
CC(C)=CCc1c(O)c(CC=C(C)C)c2c(c1O)C(=O)CC(c1ccc(O)cc1)O2 (stereo not given)	i	i	15	i	i	101	73
c1ccc(Nc2ncnc3sc4c(c23)CCC4)cc1	i	i	i	i	i	i	nt
Cc1ccccc1NC(=O)/C=C/c1ccc([N+](=O)[O-])s1	nt	i	i	nt	i	102	79
CCCS(=O)(=O)NC(=O)C1(C)CCCN(C(=O)Cc2ccc3ccccc3c2)C1 (stereo not given)	nt	i	nt	nt	i	nt	nt
Cc1ccc(S(=O)(=O)/N=C(\Sc2ccccc2)c2ccccc2)cc1	i	i	i	i	i	107	i
Cc1cc([N+](=O)[O-])ccc1NC(=O)c1csc(C)c1C	i	i	i	i	i	nt	nt
Cc1[nH]c2ccccc2c1/C=N/NC(=O)C1CC1(c1ccccc1)c1ccccc1 (stereo not given)	i	i	12	i	i	106	101
COc1ccc(C(=O)Nc2nnc(-c3ccco3)s2)cc1	i	i	i	i	i	107	73
COc1cccc(CNC(=O)COC(=O)C2CC3CCCC(C2)C3=O)c1 (stereo not given)	i	i	i	i	i	nt	nt
CN1CCN(C(=O)C2CCCN(S(=O)(=O)c3ccc(F)cc3)C2)CC1 (stereo not given)	i	i	i	i	i	nt	nt
C/C(=N/NC(=O)COc1ccc(C(C)(C)C)cc1)c1ccc(N2CCOCC2)cc1	nt	i	i	nt	i	nt	nt
Cc1ccc(S(=O)(=O)N(CC(=O)NCc2ccccc2Cl)C(=O)N2CCN(C)CC2)cc1	i	i	i	i	i	nt	nt
COc1cccc2c1C(=O)O/C2=C/c1ccc2c(c1)OCO2	i	i	nt	i	i	85	nt
COCCNC(=O)C1(C)CCCN(Cc2cc(C(F)(F)F)ccc2Cl)C1 (stereo not given)	nt	i	nt	nt	i	nt	nt
